Jurkat NFkB inh = lowers PMA/ionomycin-induced NF-kB signal in Jurkat cells; PMA/ionomycin-induced NF-kB luciferase reporter, luminescence; inhibition, % at 4 µM; 0.53% of 330,000 active; in the data active = inhibition above about 50%
Mdm2 MdmX PPI = inhibitors of human Mdm2/MdmX interaction | SaOS-2 split-luciferase Mdm2/MdmX complementation, luminescence | 3% of 330,000 active | inhibition, % at 8 µM | O15151+Q00987;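 active = inhibition of at least 50% at 8 µM in the primary screen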
Target sequence (O15151 whole entry, looked up): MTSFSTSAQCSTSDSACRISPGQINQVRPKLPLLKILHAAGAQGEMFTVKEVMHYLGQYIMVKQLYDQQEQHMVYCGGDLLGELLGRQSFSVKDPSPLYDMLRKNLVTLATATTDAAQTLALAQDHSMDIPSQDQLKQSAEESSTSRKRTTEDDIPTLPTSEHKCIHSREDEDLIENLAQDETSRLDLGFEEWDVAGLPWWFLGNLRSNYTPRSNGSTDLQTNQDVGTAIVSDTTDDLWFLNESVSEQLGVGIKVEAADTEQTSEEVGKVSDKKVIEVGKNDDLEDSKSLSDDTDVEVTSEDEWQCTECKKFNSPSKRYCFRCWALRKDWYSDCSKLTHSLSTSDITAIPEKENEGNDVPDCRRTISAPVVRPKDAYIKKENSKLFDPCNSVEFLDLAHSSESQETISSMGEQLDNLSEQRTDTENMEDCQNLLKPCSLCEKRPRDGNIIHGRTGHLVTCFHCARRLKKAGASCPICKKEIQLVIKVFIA
Target sequence (Q00987 whole entry, looked up): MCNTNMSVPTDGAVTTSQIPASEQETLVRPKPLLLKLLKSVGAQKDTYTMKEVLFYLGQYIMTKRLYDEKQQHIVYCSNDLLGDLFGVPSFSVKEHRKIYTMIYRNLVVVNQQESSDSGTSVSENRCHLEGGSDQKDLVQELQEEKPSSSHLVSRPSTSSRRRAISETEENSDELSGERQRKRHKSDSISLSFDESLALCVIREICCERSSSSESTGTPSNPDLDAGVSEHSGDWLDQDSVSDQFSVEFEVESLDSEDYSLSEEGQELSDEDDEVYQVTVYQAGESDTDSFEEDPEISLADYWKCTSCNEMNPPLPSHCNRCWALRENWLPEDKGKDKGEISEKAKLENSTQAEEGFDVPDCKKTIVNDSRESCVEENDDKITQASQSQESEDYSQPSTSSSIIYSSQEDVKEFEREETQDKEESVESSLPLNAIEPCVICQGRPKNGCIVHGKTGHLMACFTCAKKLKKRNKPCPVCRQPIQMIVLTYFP
VIM-2 inh = blocks Pseudomonas aeruginosa VIM-2 metallo-beta-lactamase; purified VIM-2, nitrocefin hydrolysis, epi-absorbance fluorescence; inhibition, % at 5.6 µM; 0.89% of 290,000 active;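 active = inhibition above the mean of all tested compounds plus 3 SD, cutoff set per screening run, cut at about 7.5% in these data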;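 also: red hydrolysis product quenches plate fluorescence so inhibitors raise well fluorescence; 0% = enzyme with DMSO and 100% = DMSO without enzyme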
IMP-1 inhibitor = inhibitors of Pseudomonas aeruginosa IMP-1 metallo-beta-lactamase; purified IMP-1, nitrocefin hydrolysis, epi-absorbance fluorescence; inhibition, % at 5.6 µM; 0.45% of 290,000 active;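 active = inhibition above the mean plus 3 SD of all compounds in the same screening run, cut at about 4.5% in these data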;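 also: 0% = IMP-1 with DMSO and 100% = DMSO wells lacking enzyme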
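assay system = purified recombinant IMP-1 metallo-beta-lactamase enzyme | schedule = 15 min preincubation plus 25 min reaction at 25 °C | signal = Epi-absorbance fluorescence, 480 nm excitation, 530 nm emission | read-out basis = percent inhibition from optical density relative to buffer-blank wells | controls = IMP-1 with DMSO as 0%, enzyme-free DMSO as 100%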
aSyn 5UTR inh = MLPCN primary screen, SNCA 5' untranslated region; alpha-synuclein 5'UTR reporter, inhibitor activity; inhibition, % (tested at 7.5 µM); 0.82% of 300,000 active; in the data active = inhibition above about 60%;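 also: H4 neuroglioblastoma cells stably carrying SNCA 5'UTR luciferase fusion; 0% = DMSO wells and 100% = positive control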
697 NFkB inh = lowers PMA/ionomycin-induced NF-kB signal in 697 B cells; 697 B-cell NF-kB luciferase reporter, 16 h; 0.33% of 330,000 active; inhibition, % at 4 µM; in the data active = inhibition above about 35%
Mdm2-MdmX conf = human Mdm2/MdmX binding inhibition, confirmed | luminescent assay | shares compounds with Mdm2 MdmX PPI | 55% of 10,000 active | AID 489028 | inhibition, % at 8 µM; in the data active = inhibition above about 40%
FLuc counter = inhibits full-length luciferase, flagging false Mdm2/MdmX hits; inhibition, % at 8 µM; 77% of 6,200 active; shares compounds with Mdm2 MdmX PPI; SaOS-2 full-length luciferase counterscreen, luminescence;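 active = mean inhibition at 8 µM reaching about 37%, which flags the compound as non-specific, limit read from the data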;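 also: p53-null SaOS-2 cells with luciferase driven by a doxycycline-inducible promoter; compound on cells about two nights before reading with doxycycline added after day one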
* marks the source's active call; other numbers are inactive results; x = not tested or not shown. A selection: hits, their analogues and other compounds. The true share with any hit is near 4.7%.

SMILES	Jurkat NFkB inh	Mdm2 MdmX PPI	VIM-2 inh	IMP-1 inhibitor	aSyn 5UTR inh	697 NFkB inh	Mdm2-MdmX conf	others
Cc1ccc(S(=O)(=O)Nc2cccc(C(=O)NCc3cccnc3)c2)cc1F	20	51*	x	x	-73	-29	76*	FLuc counter=62*
CCSC1(SCC)N=C(N)C2(C#N)C(c3ccc(OC)c(OC)c3OC)C12C#N (configuration not stated)	17	69*	x	x	-2	13	50*	FLuc counter=17
COc1ccc(NC(=O)C2(S(=O)(=O)c3ccc(C)cc3)CC2)cc1	6	8	-3	-3	4	20	x
O=C1c2ccccc2-c2n[nH]c3cccc1c23	-12	53*	x	x	x	12	32
CC(OC(=O)c1ccc(Cl)c(S(=O)(=O)N2CCc3ccccc32)c1)C(=O)Nc1ncc(Cl)cc1Cl (configuration not stated)	6	12	-1	-3	-16	3	x
COc1ccc(C(=O)c2ccc(OC)c(OC)c2)cc1OC	-10	-13	-3	-3	24	-31	x
C=C(C)COc1cc2oc(=O)c(CC(=O)N3C[C@H]4C[C@@H](C3)c3cccc(=O)n3C4)c(C)c2cc1Cl	5	-30	-1	-2	23	26	x
CC(C)N(C(=O)[C@H]1C[C@H](CC(=O)NCc2ccco2)C(=O)N2CCc3c([nH]c4ccc(Cl)cc34)[C@]12C)C(C)C	x	52*	x	x	x	12	20
Cc1ccc(-c2nnc(SCC(=O)NC3CC3)o2)cc1	-10	-16	-3	-2	-42	11	x
COc1cc(/C=C2/CCC/C(=C\c3cc(O)c(OC)c(Cl)c3)C2=O)cc(Cl)c1O	-3	95*	1	-2	-143	-37	80*	FLuc counter=52*
CC1CCCCN1C(=O)CSc1nc2c(c(=O)n(C)c(=O)n2C)n1C (configuration not stated)	22	-10	-1	-3	-2	17	x
C=CCNc1nc2c(c(=O)[nH]c(=O)n2C)n1CC(O)COc1ccc2ccccc2c1 (configuration not stated)	5	59*	0	-2	23	-25	20
O=C1CC(NS(=O)(=O)c2ccccc2)CN1c1ccc2c(c1)OCCO2 (configuration not stated)	-7	-9	x	x	3	-8	x
COCc1ccc(CN2CCC(C(=O)Nc3cccc(-c4cccc(Cl)c4)c3)CC2)o1	1	78*	-4	-2	34	-9	54*	FLuc counter=58*
Cc1cc(C)c(S(=O)(=O)Nc2ncn[nH]2)c(C)c1	6	29	-2	-2	1	16	x
CCC(=O)c1ccc2c(c1)N(CCCN(C)C)c1ccccc1S2	-4	55*	x	x	-23	1	15
CC(=O)c1ccc(OC(=O)Cc2cccc3ccccc23)cc1	1	20	2	1	13	17	x
CCOC(=O)c1cnc(SCC(=O)Nc2cc(C(F)(F)F)ccc2N2CCOCC2)nc1N	4	55*	-2	3	-2	-7	-4
Cc1ccccc1C(=O)N1CCN(c2ccc(NC(=O)c3ccc([N+](=O)[O-])o3)cc2)CC1	34	72*	-3	0	-168	-17	76*	FLuc counter=90*
Cc1ccsc1CN(C(=O)c1ccc([N+](=O)[O-])cc1)C1CCS(=O)(=O)C1 (configuration not stated)	-11	14	-1	-1	3	0	x
O=C(Nc1ccc(Cl)cc1)Nc1nnc(CSCc2ccccc2)s1	8	58*	-3	-2	-9	-33	23
CS(=O)(=O)N1c2ccccc2[C@]2([C@@]34C[C@H]5C(=O)N[C@@H](Cc6ccccc6)C(=O)N5[C@@H]3N(S(C)(=O)=O)c3ccccc34)C[C@H]3C(=O)N[C@@H](Cc4ccccc4)C(=O)N3[C@H]12	10	23	x	x	-8	8	x
Cc1cccc(C)c1NS(=O)(=O)c1ccc(NC(=O)c2ccc(Cl)c([N+](=O)[O-])c2)cc1	-3	98*	-1	-3	2	1	69*	FLuc counter=59*
CC(C)N(C(=O)[C@H]1C[C@H](CC(=O)NCc2cccc(C(F)(F)F)c2)C(=O)N2CCc3c([nH]c4ccc(Cl)cc34)[C@]12C)C(C)C	x	95*	x	x	x	32	40*	FLuc counter=81*
CN1CCC(N(C)S(=O)(=O)c2ccc(NC(=O)c3ccc(S(=O)(=O)N(C)C)cc3)cc2)CC1	-2	-9	x	x	x	0	x
